Measurements gathered from unrelated publications.
Compare with care: the assays were run in different laboratories.
Target: MAP/microtubule affinity-regulating kinase 4 (MARK4, Homo sapiens, UniProt Q96L34)
Sequence (Q96L34 1-752, as in one of the studies): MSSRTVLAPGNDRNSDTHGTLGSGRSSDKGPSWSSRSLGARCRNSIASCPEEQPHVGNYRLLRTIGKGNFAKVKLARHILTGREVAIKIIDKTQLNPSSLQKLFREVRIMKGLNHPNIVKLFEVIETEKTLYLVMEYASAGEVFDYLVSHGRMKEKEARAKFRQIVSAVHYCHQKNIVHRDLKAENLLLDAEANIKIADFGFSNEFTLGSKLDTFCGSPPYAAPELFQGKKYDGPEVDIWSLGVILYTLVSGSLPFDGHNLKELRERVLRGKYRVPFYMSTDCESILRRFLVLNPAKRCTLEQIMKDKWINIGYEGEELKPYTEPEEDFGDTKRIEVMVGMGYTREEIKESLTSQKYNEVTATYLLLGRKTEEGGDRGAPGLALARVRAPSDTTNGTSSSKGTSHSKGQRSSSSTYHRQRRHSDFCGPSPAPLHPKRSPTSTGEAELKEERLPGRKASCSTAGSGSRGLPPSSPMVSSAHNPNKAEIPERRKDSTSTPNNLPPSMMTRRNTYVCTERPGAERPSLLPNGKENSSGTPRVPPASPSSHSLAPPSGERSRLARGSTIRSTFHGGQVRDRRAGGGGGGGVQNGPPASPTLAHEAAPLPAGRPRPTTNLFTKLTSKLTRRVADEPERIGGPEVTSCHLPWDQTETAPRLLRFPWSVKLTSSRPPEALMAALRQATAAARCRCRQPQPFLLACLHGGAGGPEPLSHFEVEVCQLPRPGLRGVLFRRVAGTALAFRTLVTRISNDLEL

CCOc1cc(-c2nncn2C)ccc1Nc1ncc2cc(C)nc(NCC(C)(C)C)c2n1 — inhibition (enzyme activity; inhibitor; FRET; 1 µM): < 15%
O=C(O)[C@H]1[C@H](Cn2nnc3ccccc3c2=O)CC[C@@H]1C(=O)c1ccc(OCCC2CCOCC2)cc1 — remaining binding (cell-free assay; competition with immobilised ligand; 1 µM): 96%
NS(=O)(=O)c1ccc(CNc2ccnc(Nc3cccc(CN4CCOCC4)c3)n2)cc1 — remaining activity (enzyme activity; inhibitor; radiometric; 1 µM): 98%
CCCS(=O)(=O)Nc1ccc(F)c(C(=O)c2c[nH]c3ncc(-c4ccc(Cl)cc4)cc23)c1F — inhibition (enzyme activity; inhibitor; 1 µM): < 20%
c1cc(CN2CCOCC2)cc(Nc2nccc(NCCc3cnc[nH]3)n2)c1 — remaining activity (enzyme activity; inhibitor; radiometric; 1 µM): 68%
CO[C@@H](C)c1c(Nc2ccc([C@H](N(C)C(=O)C3CCS(=O)(=O)CC3)C(F)(F)F)cc2)cnc2cc(Cl)nn12 — remaining binding (cell-free assay; competition with immobilised ligand; 1 µM): 76%
Cc1nn(CC(F)(F)F)cc1Nc1ncc(Br)c(NCCc2cnc[nH]2)n1 — remaining activity (enzyme activity; inhibitor; radiometric; 1 µM): 49%
Oc1cccc(-c2nc(N3CCOCC3)c3oc4ncccc4c3n2)c1 — remaining activity (enzyme activity; inhibitor; 10 µM): 108%
NS(=O)(=O)c1ccc(CNc2nc(Nc3cccc(CN4CCOCC4)c3)ncc2C2CC2)cc1 — remaining activity (enzyme activity; inhibitor; radiometric; 1 µM): 98%
COc1cc2ncnc(Nc3ccc(Oc4ccccc4)cc3C)c2cc1OC — inhibition (enzyme activity; inhibitor; 1 µM): 6%
COc1cc(Nc2c(C#N)cnc3cc(OCCCN4CCN(C)CC4)c(OC)cc23)c(Cl)cc1Cl — remaining signal (cell-free assay; 0.5 µM): 60.6%
O=C(N[C@H]1CCCCC/C=C\C2C[C@@]2(C(=O)O)NC(=O)[C@@H]2C[C@@H](Oc3ccncc3)CN2C1=O)OC1CCCC1 (stereo partly shown) — remaining binding (binding; competition with immobilised ligand; 1 µM): 100%
O=C1NC(=O)c2cc(Nc3ccc(F)cc3)c(Nc3ccc(F)cc3)cc21 — remaining signal (cell-free assay; 0.5 µM): 98.2%
COc1ccc2c(c1)O[C@@H](c1ccc(OC)c(OC)c1)C[C@H]2NC(=O)C1(c2ccc3c(c2)OC(F)(F)O3)CC1 — remaining binding (cell-free assay; competition with immobilised ligand; 1 µM): 92%
Cc1nn(CC(F)(F)F)cc1Nc1ncc(Br)c(NCCCNC(=O)C2CCC2)n1 — remaining activity (enzyme activity; inhibitor; radiometric; 1 µM): 27%
CCS(=O)(=O)c1cc2cc(C[C@@](O)(CC(C)(C)c3ccc(F)cc3C(N)=O)C(F)(F)F)[nH]c2cn1 — remaining binding (cell-free assay; competition with immobilised ligand; 1 µM): 100%
FC(F)(F)Oc1cccc(-c2cnc3ccc(-c4ccncc4)nn23)c1 — activity vs control (enzyme activity; inhibitor; radiometric; 5 µM): 93%
C[C@@H](c1cccc(C#N)c1)n1cc(Cl)cc(C(N)=O)c1=N — remaining binding (cell-free assay; competition with immobilised ligand; 1 µM): 100%
c1cc(CN2CCOCC2)cc(Nc2ncc(C3CC3)c(NCCc3c[nH]cn3)n2)c1 — remaining activity (enzyme activity; inhibitor; radiometric; 1 µM): 4%
COc1cc2ncnc(Nc3ccc(F)c(Cl)c3)c2cc1OCCCN1CCOCC1 — remaining signal (cell-free assay; 0.5 µM): 94.2%
CS(=O)(=O)NCC[C@H](NC(=O)c1cncc2c1cnn2-c1ccc(F)cc1)c1ccnc(S(C)(=O)=O)c1 — remaining binding (cell-free assay; competition with immobilised ligand; 1 µM): 78%
CC/C(=N\NC(=O)NCc1cccc(O)c1)c1ccc(O)c(C)c1O — inhibition (enzyme activity; inhibitor; 0.1 µM): -2.4%
C[C@H]1CCN(c2nccc(-c3cnn4ncccc34)n2)C1 — remaining binding (binding; 1 µM): 100%
O=C(NCCCNc1nc(Nc2cccc(NC(=O)N3CCCC3)c2)ncc1C1CC1)C1CCC1 — remaining activity (enzyme activity; inhibitor; radiometric; 1 µM): 7%
Nc1ncnc2occ(-c3ccc(NC(=O)Nc4cc(C(F)(F)F)ccc4F)cc3)c12 — remaining signal (cell-free assay; inhibitor; 20 µM): 51%
